# Activity calls are given as the source filed them. The rule behind the calls is not given here.
# Tests used:
# Format in all cases: functional
# Details in all cases: for EC50: read-out: ED50 (the source's name)
# HeLa = experiment: Cytotoxicity against human HeLa cells by MTT assay
# Procedure, shortened: (§1)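 MTT assay on human tumor cell lines (Hep2/Hepa2 […], WiDr colon, HeLa cervical). ED50 is the concentration of test sample giving a 50% reduction in absorbance relative to untreated cells, in µg/mL. Camptothecin served as positive control.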
# HEp-2 = experiment: Cytotoxicity against human Hep2 cells by MTT assay; procedure, shortened: as §1
# WiDr = experiment: Cytotoxicity against human WiDr cells by MTT assay; procedure, shortened: as §1
SMILES,Activity (HeLa),Activity (HEp-2),Activity (WiDr),EC50 (HeLa),EC50 (HEp-2),EC50 (WiDr)
CC(=O)O[C@H]1C[C@H]2OC[C@@]2(OC(C)=O)C2[C@H](OC(=O)c3ccccc3)[C@]3(C(C)(C)O)C[C@H](O)C(C)=C3[C@@]3(O)C(=O)OC[C@]213 (stereo partly specified),inactive,inactive,inactive,–,–,–
CC1=C2[C@@]3(O)C(=O)OC(C)(C)[C@]2(CC1)[C@@H](O)C1[C@](O)(CO)[C@@H](OC(=O)c2ccccc2)C[C@H](O)[C@]13C (stereo partly specified),inactive,inactive,inactive,–,–,–
CC(=O)OC[C@@]12C([C@H](OC(=O)c3ccccc3)[C@]34CCC(C)=C3[C@@]1(O)C(=O)OC4(C)C)[C@]1(OC(C)=O)CO[C@@H]1C[C@@H]2O (stereo partly specified),inactive,inactive,inactive,–,–,–
CC(=O)OC[C@@]12C([C@H](OC(=O)c3ccccc3)[C@]34C[C@H](O)C(C)=C3[C@@]1(O)C(=O)OC4(C)C)[C@]1(OC(C)=O)CO[C@@H]1C[C@@H]2O (stereo partly specified),inactive,inactive,inactive,–,–,–
CC[C@@]1(O)C(=O)OCc2c1cc1n(c2=O)Cc2cc3ccccc3nc2-1 [CAMPTOTHECIN],–,–,–,0.19 µg/mL,0.02 µg/mL,0.07 µg/mL
CC(=O)O[C@@]12CO[C@@H]1C[C@H](O)[C@@]13COC(=O)[C@]1(O)C1=C(C)CC[C@@]1(C(C)(C)O)[C@@H](OC(=O)c1ccccc1)C32 (stereo partly specified) [TASUMATROL Y],–,–,–,> 5 µg/mL,3.5 µg/mL,> 5 µg/mL
CC(=O)O[C@H]1C[C@H]2[C@@H](O)/C=C3\C[C@](C)(C(=O)[C@H](O)C(=C1C)C2(C)C)[C@@H](OC(C)=O)C[C@@H]3O,inactive,inactive,inactive,–,–,–

# Source: ChEMBL document CHEMBL1149824, “Tasumatrols U-Z, taxane diterpene esters from Taxus sumatrana” (2008)
